Results from ChEMBL document CHEMBL2150889, “Azetidinyl oxadiazoles as potent mGluR5 positive allosteric modulators” (Bioorg Med Chem Lett, 2012).
pEC50, pIC50: −log10 of the molar value. In brackets after ≈: the same amount, converted by molar mass.

What was measured:
[1] = molecular target: T1, Metabotropic glutamate receptor 5 (Homo sapiens, UniProt P41594); test: Positive allosteric modulation of human mGluR5 expressed in recombinant HEK293 cells by FLIPR assay; assay type: cell-based
Method in brief: (§1)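 HEK293 cells recombinantly expressing human mGluR5 were seeded at 2×10^4 cells/well on poly-D-lysine. They were incubated overnight at 37 °C in glutamate/glutamine-free medium, then loaded for 1 h at 37 °C with calcium 5 dye containing 3 U/ml glutamic pyruvic transaminase and 3 mM sodium pyruvate. Calcium flux was read by FLIPR.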

[2] = molecular target: T1, Metabotropic glutamate receptor 5; test: Negative allosteric modulation of human mGluR5 expressed in recombinant HEK293 cells by FLIPR assay; assay type: cell-based; conditions: for inhibition: concentration not given here; method in brief: as §1
[3] = Solubility of the compound in potassium phosphate buffer after 4 hrs by UPLC analysis; assay type: physicochemical
Method in brief: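 DMSO stock of compound (300 μL) was diluted with 2 × 200 μL of 25 mM potassium phosphate buffer. The mixture was shaken on a titer plate shaker for 4 h.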

Liver microsomes [4] = test: Intrinsic clearance in human liver microsomes; assay type: ADME, Microsome
Method in brief: (§2)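 Intrinsic clearance was determined by the Obach method. Liver blood flow was taken as 1.5 L/min for human and 20 mL/min for rat. Human values are expressed in L/min and rat values in mL/min.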

Liver microsomes [5] = test: Intrinsic clearance in rat liver microsomes; assay type: ADME, Microsome; method in brief: as §2
[6] = Plasma protein binding in human; assay type: ADME, cell-free; conditions: read-out: PPB (converted)
[7] = Plasma protein binding in rat; assay type: ADME, cell-free; conditions: read-out: PPB (converted)
[8] = Ratio of drug level in brain to plasma of rat at 10 mg/kg, po after 1 hr; assay type: ADME, organism-based; design: dose 10 mg/kg, route oral; conditions: brain and plasma, read-out: BPR
Method in brief: (§3)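 Rats got a single 10 mg/kg oral dose (n = 2 animals). Brain and plasma were sampled at 1 h. Concentrations were measured by HPLC-tandem MS and averaged values reported. Brain/plasma ratio is brain level (ng/g) divided by plasma level (ng/mL).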

[9] = molecular target: T1, Metabotropic glutamate receptor 5; test: Binding affinity to human mGluR5 expressed in recombinant HEK293 cells by radiolabeled assay; assay type: cell-based
Target sequence in this assay (P41594 21-1212 limits assumed): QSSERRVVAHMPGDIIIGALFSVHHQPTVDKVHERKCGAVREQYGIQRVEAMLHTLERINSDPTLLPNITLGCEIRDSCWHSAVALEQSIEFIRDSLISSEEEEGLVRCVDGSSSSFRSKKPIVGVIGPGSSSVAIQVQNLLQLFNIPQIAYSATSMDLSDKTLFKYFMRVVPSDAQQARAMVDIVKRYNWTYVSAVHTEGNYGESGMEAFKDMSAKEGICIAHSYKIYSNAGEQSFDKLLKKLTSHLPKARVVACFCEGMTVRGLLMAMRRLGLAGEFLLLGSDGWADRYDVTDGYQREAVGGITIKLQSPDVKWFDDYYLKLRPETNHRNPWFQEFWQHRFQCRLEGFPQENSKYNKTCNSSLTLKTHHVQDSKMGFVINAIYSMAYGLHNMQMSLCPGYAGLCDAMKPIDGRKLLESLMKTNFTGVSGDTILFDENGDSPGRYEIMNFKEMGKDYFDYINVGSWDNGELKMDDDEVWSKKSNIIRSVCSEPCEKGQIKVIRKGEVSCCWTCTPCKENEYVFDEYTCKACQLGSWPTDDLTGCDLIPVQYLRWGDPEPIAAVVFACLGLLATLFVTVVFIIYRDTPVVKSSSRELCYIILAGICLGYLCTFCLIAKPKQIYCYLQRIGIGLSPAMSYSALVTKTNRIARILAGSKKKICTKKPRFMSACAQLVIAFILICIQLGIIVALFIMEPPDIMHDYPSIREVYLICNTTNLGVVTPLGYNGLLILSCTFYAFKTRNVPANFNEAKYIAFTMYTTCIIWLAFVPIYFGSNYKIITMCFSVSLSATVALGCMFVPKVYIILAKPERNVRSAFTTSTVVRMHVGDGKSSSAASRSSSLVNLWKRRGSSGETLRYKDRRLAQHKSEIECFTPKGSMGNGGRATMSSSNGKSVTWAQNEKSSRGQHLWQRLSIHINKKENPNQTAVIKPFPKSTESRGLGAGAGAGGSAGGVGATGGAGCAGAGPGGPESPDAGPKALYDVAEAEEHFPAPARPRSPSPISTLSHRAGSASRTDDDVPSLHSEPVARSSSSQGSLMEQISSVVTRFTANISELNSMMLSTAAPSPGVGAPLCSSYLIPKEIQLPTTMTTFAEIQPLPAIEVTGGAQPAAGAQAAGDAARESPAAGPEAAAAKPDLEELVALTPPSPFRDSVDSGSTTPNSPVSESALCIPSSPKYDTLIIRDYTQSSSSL

[10] = Drug uptake in rat brain at 10 mg/kg, po after 1 hr; assay type: ADME, organism-based; design: dose 10 mg/kg, route oral; conditions: read-out: Drug uptake; method in brief: as §3
[11] = Plasma concentration in rat at 10 mg/kg, po after 1 hr; assay type: ADME, organism-based; design: dose 10 mg/kg, route oral; method in brief: as §3

Row | SMILES | pEC50 [1] | Emax [1] [%] | pIC50 [2] | inhibition [2] [%] | solubility at 4 h [3] [µM] | Activity [1] [%] | CLH (Liver microsomes [4]) [L/min] | CLH (Liver microsomes [5]) [mL/min] | fraction unbound [6] | fraction unbound [7] | Kp at 1 h [8] | Activity [9] [µM] | concentration at 1 h [10] [ng/g] | concentration at 1 h [11] [ng/mL]
1 | O=C(c1ccc(F)cc1)N1CC(c2nc(-c3cccc(Cl)c3)no2)C1 | < 5.00 | -12 | 5.40 | 60 | 47 (≈ 16.8 µg/mL) | – | – | – | – | – | – | – | – | –
2 | CC1CCCCC1C(=O)N1CC(c2nc(-c3cccc(F)c3)no2)C1 (stereo unspecified) | 6.27 | 87 | < 5.00 | – | 180 (≈ 61.8 µg/mL) | 48 | 1.6 | 13 | 0.034 | 0.055 | – | – | – | –
3 | O=C(C1CCC(F)(F)CC1)N1CC(c2nc(-c3cccc(Cl)c3)no2)C1 | 6.74 | 75 | < 5.00 | – | 130 (≈ 49.6 µg/mL) | 3 | 0.9 | 24 | 0.013 | 0.031 | 1.75 | 3.8 | 280 | 160
4 | O=C([C@H]1CC2CCC1C2)N1CC(c2nc(-c3cccc(F)c3)no2)C1 (stereo partly specified) | 7.14 | 140 | – | – | 54 (≈ 18.4 µg/mL) | – | 59 | 16 | 0.007 | 0.008 | 2.33 | – | 84 | 36
5 | Cc1ccc(S(=O)(=O)N2CC(c3nc(-c4cccc(C)c4)no3)C2)cc1 | < 5.00 | 1 | 6.17 | 80 | – | – | – | – | – | – | – | – | – | –
